Laboratory results published in ChEMBL document CHEMBL5113379, “4-Oxooctahydroquinoline-1(2H)-carboxamides as hepatitis B virus (HBV) capsid core protein assembly modulators” (Bioorg Med Chem Lett, 2022).
Values after ≈ are worked out from the molar mass of the structure shown. Active and inactive are the calls of the source. The rule behind the calls is not given here.

Key:
Hepatitis B virus = test: Antiviral activity against HBV infected in mouse AML12HBV10 cells assessed as reduction in viral replication incubated for 48 hrs and measured by [alpha-32P]UTP-labeled radio-probe based dot blot hybridization assay; type: functional, organism-based
In short: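 The test used the stable HBV line AML12HBV10, derived from immortalized mouse hepatocytes (AML12). HBV replication was measured by dot blot hybridization and EC50 was determined.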

[1] = Metabolic stability in human liver microsomes assessed as half-life; type: ADME, Microsome; conditions: for t1/2: microsomes
[2] = Metabolic stability in mouse liver microsomes assessed as half-life; type: ADME, Microsome; conditions: for t1/2: microsomes
[3] = Cytotoxicity against mouse […] measured by MTT assay; type: toxicity, cell-based, AML12HBV10
In short: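 Cytotoxicity was measured by MTT assay in the stable HBV line AML12HBV10, derived from immortalized mouse hepatocytes (AML12), and CC50 was determined.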

HepDES19 [4] = test: Antiviral activity against HBV infected in human HepDES19 cells assessed reduction of amounts of encapsidated pgRNA 5 uM […] by northern blot hybridization assay; type: functional, cell-based
In short: (§1)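 In tet-inducible HepDES19 cells, pgRNA transcription was induced by tetracycline removal; tet-maintained cells were the negative control. Treatment with DMSO or compound at 2 or 5 μM began 24 h after tet removal and lasted 6 days. Encapsidated pgRNA was detected by Northern blot hybridization, with ribosomal RNA as loading control.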

HepDES19 [5] = test: Antiviral activity against HBV infected in human HepDES19 cells assessed as reduction of capsid associated HBV DNA 5 uM measured by agarose gel electrophoresis-based particle gel assay; type: functional, cell-based
In short: (§2)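 HepDES19 cells were kept with tetracycline to block pgRNA transcription (negative control) or without it to induce pgRNA transcription and HBV DNA replication. Compounds (1, 2 or 5 μM) or DMSO were added starting 24 h after tet removal and kept for 6 days.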

[6] = Solubility of the compound at pH 4; type: physicochemical; conditions: buffer
[7] = Solubility of the compound at pH 7; type: physicochemical; conditions: buffer
[8] = Plasma protein binding in mouse; type: ADME, cell-free
[9] = Plasma protein binding in human; type: ADME, cell-free
[10] = Half-life in mouse at 3 mg/kg, iv; type: ADME, organism-based; conditions: in vivo
[11] = AUClast in mouse at 3 mg/kg, iv; type: ADME, organism-based; parameters: time 0 - last, dose 3 mg/kg, route iv; conditions: in vivo
[12] = Observed volume of distribution at steady state in mouse at 3 mg/kg, iv; type: ADME, organism-based; conditions: in vivo, read-out: Vdss
[13] = Half-life in mouse at 10 mg/kg, po; type: ADME, organism-based; conditions: in vivo
[14] = Cmax in mouse at 10 mg/kg, po; type: ADME, organism-based; parameters: dose 10 mg/kg, route po; conditions: in vivo
[15] = AUClast in mouse at 10 mg/kg, po; type: ADME, organism-based; parameters: time 0 - last, dose 10 mg/kg, route po; conditions: in vivo
[16] = Oral bioavailability in mouse at 10 mg/kg; type: ADME, organism-based; conditions: in vivo
HepDES19 [17] = test: Antiviral activity against HBV infected in human HepDES19 cells assessed as reduction of capsid associated HBV DNA 1 uM measured by agarose gel electrophoresis-based particle gel assay; type: functional, cell-based; in short: as §2
HepDES19 [18] = test: Antiviral activity against HBV infected in human HepDES19 cells assessed reduction of amounts of encapsidated pgRNA 2 uM […] by northern blot hybridization assay; type: functional, cell-based; in short: as §1
HepDES19 [19] = test: Antiviral activity against HBV infected in human HepDES19 cells assessed as reduction in levels of intracellular core protein 2 uM measured by Western blot assay; type: functional, cell-based
In short: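 HepDES19 cells kept in tetracycline, then switched to tet-free medium to induce pgRNA transcription and HBV DNA replication; tet-maintained cells serve as negative control. Treatment with compound or DMSO started 24 h after tet removal and continued for 6 days. Intracellular core protein was detected by Western blot with an antibody against the C-terminal 14 residues of core, with β-actin as loading control.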

HepDES19 [20] = test: Antiviral activity against HBV infected in human HepDES19 cells assessed as reduction of capsid associated HBV DNA 2 uM measured by agarose gel electrophoresis-based particle gel assay; type: functional, cell-based; in short: as §2
[21] = Apparent permeability across apical to basolateral membrane in human Caco-2 cells; type: ADME, cell-based
[22] = Apparent permeability across basolateral to apical membrane in human Caco-2 cells; type: ADME, cell-based
[23] = Efflux ratio for apparent permeability across basolateral to apical side to apical to basolateral side in human Caco2 cells; type: ADME, cell-based; conditions: Caco-2
[24] = Hepatitis B virus, AML12HBV10, 48 h

SMILES	EC50 (Hepatitis B virus; [24]) [µM]	CC50 ([3]; aml12hbv10) [µM]	other results
C[C@@H](NS(=O)(=O)c1cc2c(c(C(=O)Nc3ccc(F)c(Cl)c3)c1)OCCO2)c1ccncc1	13.4	–	–
O=C1CCN(C(=O)Nc2ccc(F)c(C(F)F)c2)[C@@H]2CCCC[C@H]12	0.26	> 20	t1/2 [1]: 69 min; t1/2 [2]: 35 min
O=C1CCN(C(=O)Nc2ccc(F)c(Cl)c2)c2ccc(Cl)cc21	4.83	> 100	–
O=C1CCCN(C(=O)Nc2ccc(F)c(Cl)c2)c2ccccc21	> 10	> 100	–
O=C1CC(c2ccccc2)N(C(=O)Nc2ccc(F)c(Cl)c2)c2ccccc21 (centres undefined)	2.89	> 50	–
O=C(Nc1ccc2c(c1)CCC2)c1cccc2c1OCCO2	> 10	> 50	–
O=C(Nc1ccc(F)c(Cl)c1)c1cccc2ccoc12	0.73	> 100	t1/2 [1]: 61.2 min; t1/2 [2]: 6 min
O=C(Nc1cc(Cl)nc(Cl)c1)c1cccc2c1OCCO2	6.3	> 33.3	–
O=C(Nc1ccc(F)c(Cl)c1)C1CCCc2ccccc21 (centres undefined)	9.4	25	–
CCC(C)NS(=O)(=O)c1cc2c(c(C(=O)Nc3ccc(F)c(Cl)c3)c1)OCCO2 (centres undefined)	1.64	> 33.3	t1/2 [1]: 37.4 min; t1/2 [2]: 16.4 min
O=C(Nc1ccc(F)c(Cl)c1)c1cccc2c1OCCO2	0.2	> 50	t1/2 [1]: 1.7 min; t1/2 [2]: 6.6 min
O=C1CCN(C(=O)Nc2ccc(F)c(Cl)c2)C2CCCCC12 (stereo in doubt; 61) [listing 1 of 2 here]	–	–	Activity (HepDES19 [4]): Active; Activity (HepDES19 [5]): Active
O=C(NC1CC(F)(F)C1)c1cccc2c1OCCO2	> 10	> 100	–
O=C1CCN(C(=O)Nc2ccc(F)c(Cl)c2)C2CCCCC12 (centres undefined)	–	–	EC50 (Hepatitis B virus; aml12hbv10): 1.81 µM; t1/2 [1]: 5 min; t1/2 [2]: 7.8 min
O=C(Nc1ccc(F)c(Cl)c1)N1CCS(=O)(=O)c2ccccc21	> 10	> 100	–
O=C(Nc1ccc(F)c(Cl)c1)c1cccc2nccnc12	2.39	> 12.5	–
O=C(Nc1ccc(F)c(Cl)c1)c1cc(S(=O)(=O)N2CCC(O)CC2)cc2c1OCCO2	5.57	> 50	–
O=C1CCN(C(=O)Nc2ccc(F)c(Cl)c2)C(Cc2ccccc2)C1 (centres undefined)	5.11	> 20	–
O=C(Nc1ccc(F)c(Cl)c1)c1cccc2c1OC(F)(F)O2	0.11	> 100	t1/2 [1]: 16.4 min; t1/2 [2]: 11 min
O=C1CCC(C(=O)Nc2ccc(F)c(Cl)c2)c2ccccc21 (centres undefined)	1.67	> 100	t1/2 [2]: 5.8 min
Cc1cc(NC(=O)N2CCC(=O)[C@H]3CCCC[C@H]32)ccc1F	0.38	> 20	–
O=C1CCN(C(=O)Nc2ncc(F)c(Cl)n2)[C@@H]2CCCC[C@H]12	> 10	> 50	–
O=C1CCN(C(=O)Nc2ccc(F)c(C(F)(F)F)c2)[C@@H]2CCCC[C@H]12	0.97	> 20	–
O=C(Nc1ccc(C(F)(F)F)c(Cl)c1)c1cccc2c1OCCO2	1.59	> 50	t1/2 [1]: 44.4 min; t1/2 [2]: 6.9 min
O=C(CC1COCCO1)Nc1ccc(F)c(Cl)c1 (centres undefined)	5.02	> 100	–
O=C1CCN(C(=O)Nc2ccc(F)c(Cl)c2)c2ccccc21	1.32	> 12.5	t1/2 [1]: 47.2 min; t1/2 [2]: 10 min
O=C1CCN(C(=O)Nc2cccc(Cl)c2)[C@@H]2CCCC[C@H]12	0.22	> 20	–
O=C1CCN(C(=O)Nc2ccc(F)c(Cl)c2)C2CCCCC12 (stereo in doubt; 60)	–	–	EC50 (Hepatitis B virus; aml12hbv10): 1.86 µM; t1/2 [1]: 48 min; t1/2 [2]: 7 min

SMILES	EC50 (Hepatitis B virus; [24]) [µM]	CC50 ([3]; aml12hbv10) [µM]	other results
N#Cc1ccc(NC(=O)c2cccc3c2OCCO3)cc1Cl	3.84	> 50	–
O=C(Nc1ccc(F)c(Cl)c1)n1[nH]c(=O)c2ccccc21	> 10	> 100	–
O=C(Nc1ccc(F)c(Cl)c1)c1cccc2c1OCC2	2.18	4.6	–
O=C1CCN(C(=O)Nc2cc(F)c(F)c(F)c2)[C@@H]2CCCC[C@H]12	2.41	> 100	–
O=C(Nc1cc(F)c(F)c(F)c1)c1cccc2c1OCCO2	0.28	> 100	–
O=C1CCN(C(=O)Nc2ccc(F)c(Cl)c2)C2CCCCC12 (stereo in doubt; 61) [listing 2 of 2 here]	–	–	EC50 (Hepatitis B virus; aml12hbv10): 0.46 µM; t1/2 [1]: 71 min; t1/2 [2]: 56 min; solubility [6]: 239 µM (≈ 77.6 µg/mL); solubility [7]: 253 µM (≈ 82.2 µg/mL); PPB [8]: 94%; PPB [9]: 90%; t1/2 [10]: 36 min; AUClast [11]: 1952 ng·h/mL; Vd [12]: 0.8 L/kg; t1/2 [13]: 42 min; Cmax [14]: 2727 ng/mL; AUClast [15]: 4516 ng·h/mL; F [16]: 69%
O=C(Nc1ccnc(Cl)c1)c1cccc2c1OCCO2	4.65	> 100	–
O=C(Nc1ccc(F)c(Cl)c1)N1CCOc2cccnc21	> 10	26.3	–
O=C(Nc1ccc(F)c(Cl)c1)N1CCOc2ccccc21	0.52	> 100	t1/2 [1]: 14.7 min; t1/2 [2]: < 4 min
O=C(Nc1ccc2ncsc2c1)c1cccc2c1OCCO2	> 10	> 50	–
C=C1[C@H](CO)[C@@H](O)C[C@@H]1n1cnc2c(=O)[nH]c(N)nc21	–	–	Activity (HepDES19 [17]): Active
O=C1CCN(C(=O)Nc2ccnc(Cl)n2)[C@@H]2CCCC[C@H]12	> 10	> 100	–
O=C(Nc1ccc(N2CCOCC2)c(Cl)c1)c1cccc2c1OCCO2	> 10	> 25	–
CC1(C)Cc2cccc(C(=O)Nc3ccc(F)c(Cl)c3)c2O1	1.48	> 50	–
N#Cc1cc(NC(=O)N2CCC(=O)[C@H]3CCCC[C@H]32)ccc1F	0.85	> 20	–
O=C(NCc1ccc(F)cc1F)c1cccc2c1OCCO2	4.62	> 20	–
COC(=O)C1=C(C)NC(c2ncc(F)cc2F)=N[C@H]1c1ccc(F)cc1Cl	–	–	Activity (HepDES19 [18]): Active; Activity (HepDES19 [19]): Active; Activity (HepDES19 [20]): Active
O=C(Nc1ccc(F)c(Cl)c1)c1cccc2cc[nH]c12	4.48	> 33.3	–
O=C1CCN(C(=O)Nc2ccc(F)c(Cl)c2)[C@H]2CCCC[C@@H]12 (relative stereo)	–	–	EC50 (Hepatitis B virus; aml12hbv10): 0.71 µM; half-life ([1]; liver microsomes): 56.8 min; half-life ([2]; liver microsomes): 32 min; CC50 ([3]; AML12HBV1 cells): > 100 µM; Papp A→B [21]: 14.7 ×10⁻⁶ cm/s; Papp B→A [22]: 7.8 ×10⁻⁶ cm/s; efflux ratio [23]: 0.5
O=C1CCN(C(=O)Nc2ccc(F)c(Cl)c2)C(c2ccccc2)C1 (centres undefined)	5.01	> 100	–
O=C(Nc1ccc(F)c(Cl)c1)c1cccc2c1OCCC2	0.75	> 12.5	–
O=C1CC2CC1CN2C(=O)Nc1ccc(F)c(Cl)c1 (centres undefined)	> 10	> 100	–
O=C1CC2CCC(C1)N2C(=O)Nc1ccc(F)c(Cl)c1	> 10	> 100	–
O=C(Nc1ccc2c(c1)OCO2)c1cccc2c1OCCO2	4.2	> 100	–
O=C(Nc1ccc(O)c(Cl)c1)c1cccc2c1OCCO2	9.83	> 100	–
O=C1COc2cccc(C(=O)Nc3ccc(F)c(Cl)c3)c2N1	> 10	> 50	–
C[C@@H](NS(=O)(=O)c1ccc(F)c(C(=O)Nc2ccc(F)c(F)c2)c1)C1CC1	–	–	Activity (HepDES19 [4]): Active
